The species entered for data set [1] is Cavia porcellus. In words: In vitro relative anticholinergic potential in isolated guinea pig trachea. It counts as functional. Put shortly: (§1)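 Guinea pig trachea in Krebs' solution at 37.5 °C, 95% O2/5% CO2, pH 7.4, 2 g resting tension. Cumulative carbachol log dose-response curve (3-fold steps) run before and 30 min after adding antagonist at 1 mM. […] Tukey test on log2 dose ratios.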

The nature of data set [2]: Terminal half life in Rhesus monkeys at the dose of 30 mg/kg. Type of data set: ADME, organism-based, Macaca mulatta. To be noted: rhesus monkey, in vivo. The arrangement: dose 30 mg/kg. Summed up:
(§2)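 Male rhesus monkeys dosed intravenously at 30 mg/kg. Plasma sampled from 0.08–0.1 h up to 6–8 h; urine collected over 0–6/8 and 6/8–24 h. Samples measured by microbiological assay.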

A short description of data set [3]: Terminal half life in dogs at the dose of 10 mg/kg. Also noted: dose 10 mg/kg. To be noted: dog, in vivo. Type of data set: ADME, organism-based, Canis lupus familiaris. Put shortly: (§3)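 Overnight-fasted female mongrel dogs with a Foley bladder catheter; bolus into the cephalic vein. Plasma and urine collected before dosing and over 24 h after. Antibacterial activity measured by microbiological assay.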

Data set [4] has as its system Streptococcus pyogenes. In words: Antibacterial activity against Streptococcus pyogenes. It counts as functional. To be noted: Streptococcus pyogenes; read-out: MIC.
Data set [5] has as its system Enterococcus faecium. In words: Antibacterial activity against Enterococcus faecium. Type of data set: functional. Particulars: Enterococcus faecium; read-out: MIC.
In data set [6] the test system is Pseudomonas aeruginosa. In words: Antibacterial activity against Pseudomonas aeruginosa PS18. Type of data set: functional. To be noted: Pseudomonas aeruginosa; read-out: MIC.
Data set [7] is described as follows: Terminal half life in dogs at the dose of 20 mg/kg. Particulars: dog, in vivo. Type of data set: ADME, organism-based, Canis lupus familiaris. The arrangement: dose 20 mg/kg. Summed up: as §3
Data set [8] deals with Serratia marcescens. The data set is described as follows: Antibacterial activity against Serratia marcescens SE3. It counts as functional. To be noted: Serratia marcescens; read-out: MIC.
The subject of data set [9] is Enterobacter cloacae. In words: Antibacterial activity against Enterobacter cloacae EB5. It counts as functional. To be noted: Enterobacter cloacae; read-out: MIC.
Data set [10] relates to Staphylococcus aureus. In words: Antibacterial activity against penicillin G resistance Staphylococcus aureus. Type of data set: functional. To be noted: Staphylococcus aureus; read-out: MIC.
The test system of data set [11] is Monkey. In words: Percent of dose in Rhesus monkeys urine at the dose of 30 mg/kg. It counts as functional, Cercopithecidae. Put shortly: as §2
Data set [12] has as its system Pseudomonas aeruginosa. The data set is described as follows: Antibacterial activity against Pseudomonas aeruginosa X528. It counts as functional. Particulars: Pseudomonas aeruginosa; read-out: MIC.
Data set [13] concerns Enterobacter cloacae. The data set is described as follows: Antibacterial activity against Enterobacter cloacae 265A. Type of data set: functional. Particulars: Enterobacter cloacae; read-out: MIC.
Data set [14] has as its system Staphylococcus aureus. The data set is described as follows: Antibacterial activity against penicillin G susceptible Staphylococcus aureus. Type of data set: functional. To be noted: Staphylococcus aureus; read-out: MIC.
The test system of data set [15] is Klebsiella pneumoniae. The data set is described as follows: microbe, parasite or virus in culture. Type of data set: functional. Particulars: Klebsiella pneumoniae; read-out: MIC.
Data set [16] has as its system Escherichia coli. The data set is described as follows: Antibacterial activity against Escherichia coli EC14. Type of data set: functional. To be noted: Escherichia coli; read-out: MIC.
The nature of data set [17]: Terminal half life in dogs at the dose of 60 mg/kg. It counts as ADME, organism-based, Canis lupus familiaris. The arrangement: dose 60 mg/kg. Particulars: dog, in vivo. Summed up:
as §3

Data set [18] deals with Streptococcus pneumoniae. The data set is described as follows: Antibacterial activity against Streptococcus pneumoniae. Type of data set: functional. Particulars: Streptococcus pneumoniae; read-out: MIC.
For data set [19], the system named is Klebsiella pneumoniae. In words: Antibacterial activity against Klebsiella pneumoniae X26. It counts as functional. To be noted: Klebsiella pneumoniae; read-out: MIC.
Data set [20] has as its system Pseudomonas aeruginosa. The data set is described as follows: In vivo efficacy against Pseudomonas aeruginosa infected mice treated at 1 hr and 5 hr post infection. Type of data set: functional. Particulars: Pseudomonas aeruginosa; read-out: ED50.
The subject of data set [21] is Escherichia coli. The data set is described as follows: Antibacterial activity against Escherichia coli TEM. Type of data set: functional. Particulars: Escherichia coli; read-out: MIC.
The species named for data set [22] is Cavia porcellus. The data set is described as follows: In vitro relative anticholinergic activity in isolated guinea pig trachea. It counts as functional. Particulars: read-out: pA2 (converted). Put shortly: as §1
In data set [23] the test system is Escherichia coli. In words: In vivo efficacy against Escherichia coli infected mice treated at 1 hr and 5 hr post infection. Type of data set: functional. To be noted: Escherichia coli; read-out: ED50.
For data set [24], the system named is Staphylococcus aureus. In words: In vivo efficacy against Staphylococcus aureus infected mice treated at 1 hr and 5 hr post infection. Type of data set: functional. Particulars: Staphylococcus aureus; read-out: ED50.
Data set [25] concerns Pseudomonas aeruginosa. The data set is described as follows: In vivo efficacy against Pseudomonas aeruginosa infections in mice. Type of data set: functional. Particulars: Pseudomonas aeruginosa; read-out: MIC.
For data set [26], the system named is Canis familiaris. The data set is described as follows: Percent of dose in dogs urine at the dose of 60 mg/kg. It counts as functional, Canis lupus familiaris. Put shortly:
as §3

Data set [27] is described as follows: In vitro dose required for anticholinergic activity in isolated guinea pig trachea. It counts as functional.
Data set [28] has as its system Escherichia coli. The data set is described as follows: In vivo efficacy against Escherichia coli infections in mice. Type of data set: functional. Particulars: Escherichia coli; read-out: MIC.
Data set [29] has as its system Staphylococcus aureus. In words: In vivo efficacy against Staphylococcus aureus infections in mice. It counts as functional. Particulars: Staphylococcus aureus; read-out: MIC.
Data set [30] in a line: Terminal half life in Rhesus […] the dose of 30 mg/kg. It counts as ADME, organism-based, Macaca mulatta. Also noted: dose 30 mg/kg. To be noted: rhesus monkey. Summed up:
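Male rhesus monkeys, 4 per compound, given a single intravenous dose of 30 mg/kg. […] Plasma and urine antibiotic levels measured by microbiological assay. Terminal half-life reported in min.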

In brackets after ≈: the same amount, converted by molar mass. A value given as a limit tells only on which side of the number the result lay.

The compound `CO/N=C(\C(=O)N[C@@H]1C(=O)N2C(C(=O)[O-])=C(C[n+]3ccc4ncn(C)c4c3)CS[C@H]12)c1csc(N)n1` returned an RAP in data set [1] of 1. Besides, the half-life – broadly, the time needed for the level to fall by half in the phase considered – in data set [2] was 1.08 h; in data set [3] it was 1.27 h; in [7] it was 1.17 h. Also, the MIC in data set [4] worked out at 0.008 µg/mL (≈ 0.0151 µM); in data set [5], 128 µg/mL (≈ 242 µM); in data set [6], 8 µg/mL (≈ 15.1 µM); in data set [8], 0.125 µg/mL (≈ 0.236 µM); in [9] it was 0.125 µg/mL (≈ 0.236 µM); in data set [10] it was 2 µg/mL (≈ 3.78 µM). The MIC in data set [12] is 2 µg/mL (≈ 3.78 µM); in data set [13] it was 8 µg/mL (≈ 15.1 µM); in data set [14], 2 µg/mL (≈ 3.78 µM); in data set [15] it was 8 µg/mL (≈ 15.1 µM). This compound registered a Dose in data set [11] of 52%.
Turning to `CO/N=C(\C(=O)N[C@@H]1C(=O)N2C(C(=O)[O-])=C(C[n+]3ccccc3)CS[C@H]12)c1csc(N)n1`, the MIC in data set [16] was 0.03 µg/mL (≈ 0.0632 µM); in data set [18], 0.03 µg/mL (≈ 0.0632 µM); in data set [19], 0.03 µg/mL (≈ 0.0632 µM); in [21], 0.03 µg/mL (≈ 0.0632 µM); in data set [4] it was 0.03 µg/mL (≈ 0.0632 µM); in data set [5], more than 128 µg/mL. In addition, the MIC in data set [6] turned out to be 4 µg/mL (≈ 8.43 µM); in data set [8], 0.25 µg/mL (≈ 0.527 µM); in data set [25], 16 µg/mL (≈ 33.7 µM); in data set [9] it was 0.06 µg/mL (≈ 0.126 µM); in [10], 2 µg/mL (≈ 4.21 µM); in data set [12] it was 2 µg/mL (≈ 4.21 µM). The MIC worked out at 2 µg/mL (≈ 4.21 µM) in data set [13]; 0.06 µg/mL (≈ 0.126 µM) in [28]; 1 µg/mL (≈ 2.11 µM) in data set [14]; 4 µg/mL (≈ 8.43 µM) in data set [15]; 1 µg/mL (≈ 2.11 µM) in data set [29]. This compound also had a half-life in data set [17] of 1.67 h. The figures for the median effective dose (ED50) in [20], in data set [23] and in [24] were 14.4 mg/kg, 0.07 mg/kg and 0.8 mg/kg, respectively. Also, the Kb in data set [22] was 490 µM. Moreover, the RAP in data set [1] came out at 9. For the same compound, the “Percent of dose recovered in urine” value in data set [26] is recorded as 94%. Also, the Dose ratio in data set [27] was 3.04.
As to `CC(C)(O/N=C(\C(=O)N[C@@H]1C(=O)N2C(C(=O)[O-])=C(C[n+]3ccccc3)CS[C@H]12)c1csc(N)n1)C(=O)O` [CEFTAZIDIME], in [30], the half-life came to 0.933 h. Moreover, the RAP in data set [1] was 1. Also, the MIC in [5] was more than 128 µg/mL; in [6], 4 µg/mL (≈ 7.32 µM); in data set [8], 0.5 µg/mL (≈ 0.915 µM); in [12] it was 2 µg/mL (≈ 3.66 µM); in [13], 64 µg/mL (≈ 117 µM); in [15], 1 µg/mL (≈ 1.83 µM). Also, in [11], the Dose is recorded as 64%.
Turning to `CO/N=C(\C(=O)N[C@@H]1C(=O)N2C(C(=O)[O-])=C(C[n+]3cccc4c3CCC4)CS[C@H]12)c1csc(N)n1` [CEFPIROME], the MIC in [16] came out at 0.015 µg/mL (≈ 0.0291 µM); in data set [18], 0.015 µg/mL (≈ 0.0291 µM); in data set [19], 0.015 µg/mL (≈ 0.0291 µM); in data set [21], 0.03 µg/mL (≈ 0.0583 µM); in data set [4], 0.008 µg/mL (≈ 0.0155 µM); in data set [5], 8 µg/mL (≈ 15.5 µM). For the same compound, the MIC in data set [6] is 8 µg/mL (≈ 15.5 µM); in [8], 0.125 µg/mL (≈ 0.243 µM); in data set [9], 0.06 µg/mL (≈ 0.117 µM); in [10], 1 µg/mL (≈ 1.94 µM); in [12], 2 µg/mL (≈ 3.89 µM); in data set [13] it was 0.5 µg/mL (≈ 0.972 µM). Also, the MIC in [14] amounted to 1 µg/mL (≈ 1.94 µM); in [15], 4 µg/mL (≈ 7.77 µM). This compound had an RAP in data set [1] of 4. This compound also gave a half-life in data set [2] of 1.13 h. In addition, in [27], the Dose ratio is recorded as 1.76. For the same compound, the Dose in [11] was determined as 61%.
